Source: ChEMBL document CHEMBL3393009 (J Med Chem, 2015)
Active and inactive are the calls of the source. No cut-off for these calls is given here.

Key:
[1] = biological target: T1, Tyrosine-protein kinase JAK3 (Homo sapiens) (UniProt P52333); assay: Inhibition of JAK3 (JH1 domain-catalytic) (unknown origin) at 1 uM
T1 sequence (whole entry): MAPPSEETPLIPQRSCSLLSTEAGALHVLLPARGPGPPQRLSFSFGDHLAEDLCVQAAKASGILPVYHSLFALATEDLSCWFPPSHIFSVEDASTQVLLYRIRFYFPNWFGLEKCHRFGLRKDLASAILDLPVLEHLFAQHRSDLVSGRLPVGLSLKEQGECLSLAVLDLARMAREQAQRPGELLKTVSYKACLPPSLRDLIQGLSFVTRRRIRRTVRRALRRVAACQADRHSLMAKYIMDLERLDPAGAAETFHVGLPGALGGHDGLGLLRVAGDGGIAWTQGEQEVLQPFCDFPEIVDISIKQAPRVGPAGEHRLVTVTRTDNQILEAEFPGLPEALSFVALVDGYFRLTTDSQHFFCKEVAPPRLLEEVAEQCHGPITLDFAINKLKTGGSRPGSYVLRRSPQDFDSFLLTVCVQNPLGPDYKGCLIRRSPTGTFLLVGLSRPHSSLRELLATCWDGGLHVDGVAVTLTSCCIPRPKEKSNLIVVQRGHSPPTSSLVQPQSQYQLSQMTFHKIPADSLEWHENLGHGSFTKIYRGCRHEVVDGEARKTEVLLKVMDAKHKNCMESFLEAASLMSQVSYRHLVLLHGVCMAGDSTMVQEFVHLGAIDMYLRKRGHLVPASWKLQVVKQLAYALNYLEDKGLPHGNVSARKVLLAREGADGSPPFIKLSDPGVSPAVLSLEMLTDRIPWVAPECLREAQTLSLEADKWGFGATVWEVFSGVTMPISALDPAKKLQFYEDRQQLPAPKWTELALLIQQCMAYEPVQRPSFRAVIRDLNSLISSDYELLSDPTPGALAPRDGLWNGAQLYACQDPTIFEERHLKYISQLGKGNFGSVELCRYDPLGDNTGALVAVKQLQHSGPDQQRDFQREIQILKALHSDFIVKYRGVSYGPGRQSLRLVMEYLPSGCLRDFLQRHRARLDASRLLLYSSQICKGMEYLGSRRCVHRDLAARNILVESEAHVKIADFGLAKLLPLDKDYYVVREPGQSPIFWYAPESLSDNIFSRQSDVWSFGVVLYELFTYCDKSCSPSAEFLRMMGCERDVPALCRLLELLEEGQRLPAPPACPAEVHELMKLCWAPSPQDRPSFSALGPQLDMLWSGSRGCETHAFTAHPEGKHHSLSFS

Rattus norvegicus [2] = assay: Drug coverage index, ratio fAUC in Wistar Han rat at 6 mg/kg, po bid for 14 days to IC50 for LRRK2 […] phosphorylation in Wistar Han rat brain at 6 to 60 mg/kg, po bid for 14 days; format: ADME, organism-based; details: in vivo, 336 h
Procedure, shortened: (§1)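 Wistar Han rats (200–300 g, 8–11 weeks old) were dosed by oral gavage twice daily for 14 days. Vehicle was 10% propylene glycol/20% PEG400/70% 9.5% methocellulose.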

[3] = Tmax in non-human primate at 5 mg/kg, po; format: ADME, organism-based; design: dose 5 mg/kg, route oral; details: monkey, in vivo
[4] = Tmax in dog at 5 mg/kg, po; format: ADME, organism-based, Canis lupus familiaris; design: dose 5 mg/kg, route oral; details: in vivo
[5] = Drug coverage index, ratio fCmax in Wistar Han rat at 20 mg/kg, po bid for 14 days to IC50 for LRRK2 […] phosphorylation in Wistar Han rat brain at 6 to 60 mg/kg, po bid for 14 days; format: ADME, organism-based; details: in vivo, 336 h; procedure, shortened: as §1
[6] = Drug coverage index, ratio fCmax in Wistar Han rat at 60 mg/kg, po bid for 14 days to IC50 for LRRK2 S395 phosphorylation in Wistar Han rat brain at 6 to 60 mg/kg, po bid for 14 days; format: ADME, organism-based; details: in vivo, 336 h; procedure, shortened: as §1
[7] = Drug coverage index, ratio of average concentration ( 0 to 24 hrs) in Wistar Han rat at 6 to 60 mg/kg, po bid for 14 days to IC50 for LRRK2 […] phosphorylation in Wistar Han rat brain at 6 to 60 mg/kg, po bid for 14 days; format: ADME, organism-based; details: in vivo; procedure, shortened: as §1
Rattus norvegicus [8] = assay: Volume of distribution at steady state in rat at 5 mg/kg, po; format: ADME, organism-based; design: dose 5 mg/kg, route oral; details: in vivo
Rattus norvegicus [9] = assay: fCmax in Wistar Han rat at 60 mg/kg, po bid for 14 days; format: ADME, organism-based; design: dose 60 mg/kg, route oral; details: in vivo, 336 h
[10] = Half life in dog at 5 mg/kg, po; format: ADME, organism-based, Canis lupus familiaris; design: dose 5 mg/kg, route oral; details: in vivo
Mus musculus [11] = assay: Effect on total LRRK2 protein level in BAC-transgenic C57BL/6J mouse brain at 3 to 100 mg/kg, sc measured after 90 mins post dose; format: ADME, organism-based; design: dose 3-100 mg/kg, route subcutaneous; details: in vivo, 1.5 h
Mus musculus [12] = assay: Effect on total LRRK2 protein level in BAC-transgenic C57BL/6J mouse kidney at 3 to 100 mg/kg, sc measured after 90 mins post dose; format: ADME, organism-based; design: dose 3-100 mg/kg, route subcutaneous; details: in vivo, 1.5 h
[13] = biological target: Tyrosine-protein kinase JAK1 (Homo sapiens, UniProt P23458); assay: Inhibition of JAK1 (JH2 domain-pseudokinase) (unknown origin) at 1 uM
[14] = biological target: T2, Serine/threonine-protein kinase 3 (Homo sapiens, UniProt Q13188); assay: Inhibition of human recombinant MST2 using Ser/Thr peptide 7 substrate after 45 mins by Z-Lyte assay
T2 sequence (Q13188 whole entry): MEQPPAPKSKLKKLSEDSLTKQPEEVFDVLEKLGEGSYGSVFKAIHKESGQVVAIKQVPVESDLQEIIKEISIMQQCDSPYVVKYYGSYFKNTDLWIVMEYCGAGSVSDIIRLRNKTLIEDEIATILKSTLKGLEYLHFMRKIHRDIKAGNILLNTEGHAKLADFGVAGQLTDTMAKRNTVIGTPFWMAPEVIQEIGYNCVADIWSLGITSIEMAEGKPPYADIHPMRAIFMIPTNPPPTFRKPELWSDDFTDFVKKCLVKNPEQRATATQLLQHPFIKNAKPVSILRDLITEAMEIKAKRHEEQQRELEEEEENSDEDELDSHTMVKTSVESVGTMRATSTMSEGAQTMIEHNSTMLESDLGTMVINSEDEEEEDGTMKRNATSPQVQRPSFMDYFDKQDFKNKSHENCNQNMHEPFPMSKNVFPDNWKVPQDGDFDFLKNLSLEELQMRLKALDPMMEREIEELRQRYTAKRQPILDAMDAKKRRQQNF

[15] = Cmax in dog at 5 mg/kg, po; format: ADME, organism-based, Canis lupus familiaris; design: dose 5 mg/kg, route oral; details: in vivo
Mus musculus [16] = assay: Potency index, ratio of IC50 for LRRK2 […] mutant […] phosphorylation in BAC-transgenic mouse at 3 to 100 mg/kg, sc to IC50 for wild type LRRK2 […] phosphorylation in BAC-transgenic C57BL/6J mouse brain at 3 to 100 mg/kg, sc; format: functional
Procedure, shortened: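 Four-month-old C57BL/6J mice and seven-month-old LRRK2 BAC-transgenic G2019S mice received single subcutaneous doses. Vehicle was 10% NMP in 20% SBECD. Brain was collected 90 min after dosing and snap frozen. LRRK2 pS935 phosphorylation was measured in brain lysate. An unbound-drug IC50 was estimated from the dose–response in each strain.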

[17] = Half life in rat at 5 mg/kg, po; format: ADME, organism-based; design: dose 5 mg/kg, route oral; details: in vivo
[18] = Clearance in human liver microsomes; format: ADME; details: read-out: CLH
Procedure, shortened: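 Human liver microsomal clearance.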

Sequence of Tyrosine-protein kinase JAK1 (P23458 whole entry, the tested form may be a part): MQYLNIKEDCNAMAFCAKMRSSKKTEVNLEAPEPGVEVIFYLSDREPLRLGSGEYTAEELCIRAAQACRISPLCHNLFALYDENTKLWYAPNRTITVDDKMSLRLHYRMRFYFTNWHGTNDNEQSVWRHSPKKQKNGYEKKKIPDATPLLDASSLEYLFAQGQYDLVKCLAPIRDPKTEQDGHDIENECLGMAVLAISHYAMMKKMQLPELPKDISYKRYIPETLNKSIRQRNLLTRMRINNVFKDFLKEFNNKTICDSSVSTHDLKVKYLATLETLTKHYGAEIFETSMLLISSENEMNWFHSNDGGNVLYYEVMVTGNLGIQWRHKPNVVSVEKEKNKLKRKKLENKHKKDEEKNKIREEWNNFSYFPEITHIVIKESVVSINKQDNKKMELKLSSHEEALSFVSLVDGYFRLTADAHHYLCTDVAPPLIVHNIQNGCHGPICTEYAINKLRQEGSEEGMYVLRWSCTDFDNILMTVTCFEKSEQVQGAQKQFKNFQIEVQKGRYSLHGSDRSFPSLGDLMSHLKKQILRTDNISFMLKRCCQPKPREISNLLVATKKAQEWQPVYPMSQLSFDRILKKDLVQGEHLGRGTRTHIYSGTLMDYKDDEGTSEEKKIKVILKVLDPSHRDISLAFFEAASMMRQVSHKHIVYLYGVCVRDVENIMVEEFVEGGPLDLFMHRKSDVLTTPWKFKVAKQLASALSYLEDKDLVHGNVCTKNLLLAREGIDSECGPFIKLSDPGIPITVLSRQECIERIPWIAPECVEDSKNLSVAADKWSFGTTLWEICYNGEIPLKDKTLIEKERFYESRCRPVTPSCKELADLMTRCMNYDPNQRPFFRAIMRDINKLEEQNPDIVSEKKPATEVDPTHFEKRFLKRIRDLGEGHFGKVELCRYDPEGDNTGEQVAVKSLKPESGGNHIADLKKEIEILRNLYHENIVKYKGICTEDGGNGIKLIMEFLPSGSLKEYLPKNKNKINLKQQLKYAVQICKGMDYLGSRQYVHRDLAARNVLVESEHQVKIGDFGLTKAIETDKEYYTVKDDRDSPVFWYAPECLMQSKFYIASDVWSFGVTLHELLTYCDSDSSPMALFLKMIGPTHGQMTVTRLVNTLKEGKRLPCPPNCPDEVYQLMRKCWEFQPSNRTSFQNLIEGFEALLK

**Q.** What does the source list for `N#Cc1cccc(-c2c[nH]c3ncnc(N4CCOCC4)c23)c1`?
**A.** inhibition [1]: inactive; Ratio (Rattus norvegicus [2]): 2; Tmax [3]: 2 h; Tmax [4]: 0.38 h; Ratio [5]: 25; Ratio [6]: 70; Ratio [7]: 31; Vdss (Rattus norvegicus [8]): 1.83 L/kg; fCmax (Rattus norvegicus [9]): 1050 nM; half-life [10]: 0.78 h; Activity (Mus musculus [11]): Non-toxic; Activity (Mus musculus [12]): Non-toxic; inhibition [13]: inactive; IC50 [14]: 0.022 µM; Cmax [15]: 15 ng/mL; Ratio IC50 (Mus musculus [16]): 10; half-life [17]: 6.22 h; CLint scaled [18]: 36 mL/min/kg
